# Results from ChEMBL document CHEMBL1149191, “Novel pyridazino[4,3-b]indoles with dual inhibitory activity against Mycobacterium tuberculosis and monoamine oxidase” (J Med Chem, 2004).
# pIC50: −log10 of the molar value.
# How the values were obtained:
# [1] = test system: Mycobacterium tuberculosis; experiment: In vitro inhibition of Mycobacterium tuberculosis H37Rv, determined at 2 ug/mL; type: functional
# Method in brief: (§1)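 M. tuberculosis H37Rv (Pasteur) grown twice for 1 week each in Dubos broth at 37 °C, washed, then filtered to remove clumps. 25 × 10⁴ CFU per well in RPMI 1640 with 5 mM HEPES, 2 mM L-glutamine and 2% FBS. Compound added from DMSO stock; 5,6-[³H]-uracil added at 24 h, then 18 h at 37 °C.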
# [2] = test system: Mycobacterium tuberculosis; experiment: In vitro inhibition of Mycobacterium tuberculosis H37Rv, determined at 20 ug/mL; type: functional; method in brief: as §1
# [3] = test system: Mycobacterium tuberculosis; experiment: Minimal inhibitory activity of compound against Mycobacterium tuberculosis H37Rv; type: functional
# Method in brief: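 Same H37Rv [³H]-uracil incorporation assay: compound at final 20, 2.0 and 0.2 μg/mL, 24 h, then 1 μCi 5,6-[³H]-uracil for 18 h at 37 °C, harvested on filters, scintillation counted, triplicate. MIC50 is the concentration giving 50% reduction in cpm versus drug-free plate at the same bacterial dilution.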
# [4] = test system: Mycobacterium tuberculosis; experiment: In vitro inhibition of Mycobacterium tuberculosis H37Rv, determined at 0.2 ug/mL; type: functional; method in brief: as §1
# [5] = target: T1, Amine oxidase [flavin-containing] B (Rattus norvegicus, UniProt P19643); experiment: Inhibition of Monoamine oxidase B from rat liver mitochondria
# T1 sequence (P19643 whole entry): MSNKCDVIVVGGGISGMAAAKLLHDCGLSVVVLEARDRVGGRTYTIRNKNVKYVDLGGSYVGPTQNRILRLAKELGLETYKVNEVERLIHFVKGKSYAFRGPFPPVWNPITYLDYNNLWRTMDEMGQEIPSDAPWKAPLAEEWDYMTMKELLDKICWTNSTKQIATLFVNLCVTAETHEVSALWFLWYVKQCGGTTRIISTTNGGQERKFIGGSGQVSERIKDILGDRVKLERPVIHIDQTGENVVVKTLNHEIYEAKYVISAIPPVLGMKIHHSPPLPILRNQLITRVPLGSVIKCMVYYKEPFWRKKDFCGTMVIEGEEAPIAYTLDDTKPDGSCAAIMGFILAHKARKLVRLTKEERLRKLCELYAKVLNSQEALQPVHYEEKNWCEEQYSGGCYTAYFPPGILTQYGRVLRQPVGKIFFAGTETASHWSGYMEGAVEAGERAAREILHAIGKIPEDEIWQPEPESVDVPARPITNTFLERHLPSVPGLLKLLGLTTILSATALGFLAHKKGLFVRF
# Method in brief: (§2)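 Rat liver mitochondria from differential centrifugation, in 50 mM phosphate buffer pH 7.4. Preincubated with inhibitor (10⁻⁸–10⁻³ or 10⁻⁴ M) for 60 min at 37 °C. MAO-B activity measured radiometrically as ¹⁴C-aldehyde formed from 10 μM [¹⁴C]-phenylethylamine; IC50 reported.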
# [6] = target: T2, Amine oxidase [flavin-containing] A (Rattus norvegicus, UniProt P21396); experiment: Inhibition of Monoamine oxidase A from rat liver mitochondria
# T2 sequence (P21396 whole entry): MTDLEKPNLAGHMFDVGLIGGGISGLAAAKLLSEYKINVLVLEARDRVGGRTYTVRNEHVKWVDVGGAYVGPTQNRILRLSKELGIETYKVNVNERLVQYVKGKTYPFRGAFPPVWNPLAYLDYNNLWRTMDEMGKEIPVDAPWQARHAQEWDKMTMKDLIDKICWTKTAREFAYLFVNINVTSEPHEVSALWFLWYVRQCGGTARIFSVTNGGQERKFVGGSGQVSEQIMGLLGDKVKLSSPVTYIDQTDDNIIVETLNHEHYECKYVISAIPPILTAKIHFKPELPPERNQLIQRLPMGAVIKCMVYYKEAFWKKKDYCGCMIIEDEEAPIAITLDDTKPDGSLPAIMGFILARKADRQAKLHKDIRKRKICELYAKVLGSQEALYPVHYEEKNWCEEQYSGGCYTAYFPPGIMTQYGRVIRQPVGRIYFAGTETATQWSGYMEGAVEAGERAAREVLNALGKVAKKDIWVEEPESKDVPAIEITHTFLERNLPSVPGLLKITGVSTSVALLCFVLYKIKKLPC
# Method in brief: (§3)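 Rat liver mitochondria from differential centrifugation, in 50 mM phosphate buffer pH 7.4. Preincubated with inhibitor (10⁻⁸–10⁻³ or 10⁻⁴ M) for 60 min at 37 °C. MAO-A activity measured radiometrically as ¹⁴C-aldehyde formed from 0.1 mM [¹⁴C]-5-hydroxytryptamine creatinine sulfate; IC50 reported.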
# [7] = target: T1, Amine oxidase [flavin-containing] B; experiment: Inhibitory activity against Monoamine oxidase B isolated from rat liver mitochondria using [14C]phenylethylamine; NI denotes no inhibition at 1000 uM; method in brief: as §2
# [8] = target: T2, Amine oxidase [flavin-containing] A; experiment: Inhibitory activity of compound against Monoamine oxidase A isolated from rat liver mitochondria using [14C]5-HT creatinine sulfate; NI denotes no inhibition at 1000 uM; method in brief: as §3
Structure (SMILES),inhibition at 2 µg/mL [1] [%],inhibition at 20 µg/mL [2] [%],MIC50 [3] [µg/mL],inhibition at 0.2 µg/mL [4] [%],pIC50 [5],pIC50 [6],IC50 [7],IC50 [8]
CC(C)c1ccc(-c2c(N)nnc3c4ccccc4n(C)c23)cc1,63.6,88,1.42,21.3,3.50,4.85,,
CCn1c2ccccc2c2nnc(N)c(-c3ccc(C(C)C)cc3)c21,10.5,94.3,10.5,0,4.80,4.00,,
CC(C)c1ccc(-c2c3nc4ccccc4c-3n[nH]c2N)cc1,32.9,61.9,12.6,8.7,< 3.00,< 3.00,,
Cn1c2ccccc2c2nnc(N)c(-c3cccc(Br)c3)c21,0,60.1,,0,4.00,4.20,,
Cn1c2ccccc2c2nnc(N)c(-c3ccccc3)c21,25.5,40.2,,2.3,~3.00,4.55,,
Nc1[nH]nc2c3cc(Br)ccc3nc-2c1-c1ccccc1,44.3,91.4,4.17,9.2,4.60,4.20,,
NNC(=O)c1ccncc1 [ISONIAZID],59.1,68.7,0.25,49.7,,,,
Nc1[nH]nc2c3ccccc3nc-2c1-c1ccccc1Cl,0,35,,0,,3.50,No inhibition,
CC(=O)N(C(C)=O)c1nnc2c3ccccc3n(C)c2c1-c1ccccc1,,0,,,,,,
CCn1c2ccccc2c2nnc(N)c(-c3ccccc3)c21,0,40.3,,0,4.14,,,No inhibition
Oc1[nH]nc2c3ccccc3nc-2c1-c1ccccc1,,0,,,,,,
CC(C)c1ccc(-c2c(N)nnc3c4cc(Br)ccc4n(C)c23)cc1,0,60.7,17.1,0,,,,
Nc1nnc2c3ccccc3n(Cc3ccccc3)c2c1-c1ccccc1,0,20.7,,0,,,,
CCn1c2ccccc2c2nnc(N)c(-c3ccc(C)cc3)c21,0,30.1,,0,4.96,,,No inhibition
CC(C)c1ccc(-c2c(N)nnc3c4ccccc4n(CCN(C)C)c23)cc1,0,20.4,,0,,3.00,No inhibition,
Cn1c2ccccc2c2nnc(O)c(-c3ccccc3)c21,,0,,,,,,
Nc1nnc2c([nH]c3ccccc32)c1-c1ccccc1,25.5,28.5,,2.3,,,No inhibition,No inhibition
Cn1c2ccccc2c2nnc(N)c(-c3ccccc3Cl)c21,0,3.1,,0,~3.00,~3.00,,
